The values that follow come from PMC3401475 (Nucleic Acids Research, 2012).

Data set [1] in a line: Relative fluorescence quantum yield. The settings on record: in methanol, excitation 362 nm. The class given is physicochemical.
In data set [2] the test system is human fibroblast cells. Nature of the data set: MTT cell viability, human fibroblasts. The data set is classed as cell-based. The settings on record: at concentrations up to 500 µM.
Data set [3] addresses (CUG)10 RNA. The data set is described as follows: SPR binding to. An outline of the steps:
(§1)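 Streptavidin coupled to both flow cells of a CM5 dextran chip after EDC/NHS activation. 5'-Biotin RNA captured at 200–1000 RU; reference cell biotin-blocked. Compound concentrations flowed in HBS-N (0.01 M HEPES, 0.15 M NaCl, pH 7.4) […]. Dissociation ≥200 s, then 0.5 or 1 M NaCl regeneration. Duplicate injections, buffer-blank subtracted. Global 1:1 Langmuir fit. KD averaged over two chips with different RNA densities. t1/2 = ln2/koff.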

The test system of data set [4] is (CCUG)10 RNA. Nature of the data set: SPR binding to. An outline of the steps:
as §1
Background: In SPR one partner is held on a chip, and binding of the other changes the refractive index at the surface.

Data set [5] has as its system C2C12 mouse myoblasts. Nature of the data set: MTT cell toxicity, mouse myoblasts. The data set is classed as cell-based. The settings on record: 48 h, all concentrations tested. An outline of the steps: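 C2C12 myoblasts in DMEM (10% FBS, 1% penicillin–streptomycin) grown to ~80% confluence at 37°C under CO2. Compound at varying concentrations (up to 1 mM), 48 h, 37°C. MTT in medium added for 4 h at 37°C, then isopropanol solubilisation; absorbance read at 600 nm.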

As to `CCc1nc2cc3ccccc3cc2cc1C(=O)O` [Compound 2, ethylbenzo[g]quinoline carboxylic acid], in data set [1], the “fluorescence quantum yield relative to quinine sulfate” value is listed as 0.64. For the same compound, the “toxicity by MTT assay” value in data set [2] is on record as “no toxicity”. Also, the “Apparent KD” value in data set [3] ((CUG)10, HBS-N pH 7.4, average of two titrations) is recorded as “complete lack of binding”.
For `NC[C@@H]1O[C@H](O[C@H]2[C@@H](O)[C@H](O[C@@H]3[C@@H](O)[C@H](N)C[C@H](N)[C@H]3O[C@H]3O[C@H](CN)[C@@H](O)[C@H](O)[C@H]3N)O[C@@H]2CO)[C@H](N)[C@@H](O)[C@@H]1O` [Neomycin, Neomycin B], the “Residence time t1/2” value in data set [4] ((CCUG)10, t1/2 = ln2/kd) is recorded as 4 s; in data set [3] ((CUG)10, t1/2 = ln2/kd) it was 14 s. Further, the Kd is 1.96 µM in data set [4] (read-out: Apparent KD, (CCUG)10, HBS-N pH 7.4, average of two titrations) and 0.409 µM in data set [3] (read-out: Apparent KD, (CUG)10, HBS-N pH 7.4, average of two titrations).
On to `CO[C@@]12[C@H](COC(N)=O)C3=C(C(=O)C(C)=C(N)C3=O)N1C[C@@H]1N[C@@H]12` [mitomycin C], for which the “toxicity by MTT assay” value in data set [5] is listed as “significant toxicity”.
